Rows were chosen to be rich in hits. Some 2.5% of all compounds tested hit in one or more screens of this group.
MBD2 DNA inh = MBD2-methylated oligo binding inhibition | TR-FRET, MBD2 binding to methylated oligonucleotide | Q9UBB5 | AID 686964 | inhibition, % at 4.4 µM | 370,000 compounds, 0.31% hits; in the data active means inhibition above about 13%
B2AR ag = activates human beta-2 adrenergic receptor causing internalization. 340,000 compounds, 0.43% hits. Am2.2-beta2AR cells, FAP receptor internalization, flow cytometry. AID 504454. response, % (test concentration not listed). P07550;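 active means response above a set limit, near 3 SD of response in nonfluorescent compounds, cut at about 42% in these data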
Rin1 Abl inh = blocks binding of human Rin1 to Abl | TR-FRET Rin1/Abl binding, biochemical | inhibition, % at 7.35 µM | 360,000 compounds, 0.4% hits | AID 588664; in the data active means inhibition above about 5%, passing the limit was not always enough
UHRF1 binding = human UHRF1 methylated DNA binding inhibitors; Q96T88; UHRF1 binding to methylated oligo, TR-FRET; inhibition, % at 4.4 µM; 370,000 compounds, 0.75% hits; AID 687016; in the data active means inhibition above about 21%;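 further: UHRF1 SRA domain binding a hemimethylated CpG hairpin DNA probe; 0% = median of test compound wells and 100% = reference inhibitor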
Target sequence (Q96T88 whole entry, looked up, the tested form may be a part): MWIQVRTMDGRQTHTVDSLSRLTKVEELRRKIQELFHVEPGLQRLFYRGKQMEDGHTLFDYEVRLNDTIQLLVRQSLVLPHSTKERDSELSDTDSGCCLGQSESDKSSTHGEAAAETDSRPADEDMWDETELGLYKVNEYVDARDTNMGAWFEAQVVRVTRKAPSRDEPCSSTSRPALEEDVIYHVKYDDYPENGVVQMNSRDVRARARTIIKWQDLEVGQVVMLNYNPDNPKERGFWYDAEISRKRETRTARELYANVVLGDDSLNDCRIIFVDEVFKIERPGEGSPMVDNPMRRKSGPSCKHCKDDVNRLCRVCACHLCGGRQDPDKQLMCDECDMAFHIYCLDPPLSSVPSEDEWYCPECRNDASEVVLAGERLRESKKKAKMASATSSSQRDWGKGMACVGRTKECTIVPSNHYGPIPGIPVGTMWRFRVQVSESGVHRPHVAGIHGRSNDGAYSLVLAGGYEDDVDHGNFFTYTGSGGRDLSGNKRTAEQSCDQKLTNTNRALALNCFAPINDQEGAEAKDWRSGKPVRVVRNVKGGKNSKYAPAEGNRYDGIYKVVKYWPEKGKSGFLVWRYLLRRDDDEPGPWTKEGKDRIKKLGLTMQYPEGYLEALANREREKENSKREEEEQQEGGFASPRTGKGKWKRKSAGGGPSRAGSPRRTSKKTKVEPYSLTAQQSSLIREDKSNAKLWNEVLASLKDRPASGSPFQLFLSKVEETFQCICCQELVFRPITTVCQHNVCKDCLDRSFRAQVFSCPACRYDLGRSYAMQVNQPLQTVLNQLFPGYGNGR
Arr AP2 block = blocks beta-arrestin peptide binding to AP2 adaptin | FITC-arrestin peptide / GST-AP2 beads, flow cytometry; AP2 beta2 appendage carries R879A mutation | inhibition, % at 10 µM | 340,000 compounds, 0.31% hits | AID 504490;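 active means inhibition above a set limit, near 3 SD of compounds lacking own fluorescence, cut at about 54% in these data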;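 further: plate controls were DMSO wells for no effect and 5 µM unlabelled arrestin peptide for full effect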
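Material – GST-tagged AP2 beta2-adaptin appendage (R879A) on 4 µm glutathione beads · Probe or stimulus – fluorescein-tagged arrestin peptide at 50 nM final · Timing – 12 min plus 1 h, RT · Detection – bead flow cytometry, FITC channel · Read-out basis – inhibition as reduced fluorescein signal on beads, percent · Medium – PBS plus Tween 20 (0.05%) and BSA (0.1%)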
ABHD5 PLIN5 PPI = blocks binding of human ABHD5 to perilipin-5; Q00G26+Q8WTS1; Split G. princeps luciferase complementation, luminescence, 4 h; inhibition, % at 4 µM; 360,000 compounds, 0.78% hits; AID 602281;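 active means inhibition above the mean inhibition across every tested compound plus 3 SD, cut at about 22% in these data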;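 further: 0% = DMSO only wells and the 100% control is not disclosed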
Arr AP2 CP1 = blocks beta-arrestin peptide binding to human AP2; shares compounds with Arr AP2 block; GST-AP2 beads, FITC arrestin peptide binding, flow cytometry; GST-fused beta2-adaptin appendage, R879A mutant; inhibition, % at 10 µM; 1,300 compounds, 2% hits;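 active means inhibition above a set limit, roughly 3 SD of non-fluorescent compound noise, cut at about 38% in these data; inactive means inhibition at or below that limit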;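 further: loss of bead fluorescence from 50 nM FITC arrestin peptide bound to appendage; 0% = negative control wells and 100% = excess unlabelled arrestin peptide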
GST-FITC bead = disrupts GST binding to glutathione beads, arrestin-AP2 artifact; shares compounds with Arr AP2 block; GST-fluorescein binding to GSH beads, fluorescence, counter-screen; inhibition, % at 10 µM; 1,300 compounds, 2% hits; AID 588338;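 active means inhibition above 50%, about 3 SD of the inhibition seen with non-fluorescent compounds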;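 further: fluorescein maleimide labelled GST captured on 4 micron glutathione beads; higher means more loss of bead fluorescence from quenching or blocked binding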
* marks the source's active call; other numbers are inactive results; / = not tested or not shown.

SMILES	MBD2 DNA inh	B2AR ag	Rin1 Abl inh	UHRF1 binding	Arr AP2 block	ABHD5 PLIN5 PPI	Arr AP2 CP1	GST-FITC bead
CN1CCN(c2ccc3c(c2)Oc2ccccc2CN(Cc2cn(Cc4ccc(F)cc4)nn2)S3(=O)=O)CC1	0	/	/	0	/	/	/	/
CN(Cc1ccccc1)S(=O)(=O)c1cccc(C(=O)OCc2ccc(Oc3ccccc3)cc2)c1	-3	/	/	-3	/	/	/	/
Cc1ccc(CN2CCCCC(NC(=O)C(C)(C)C)C2=O)cc1 (stereo not drawn)	-1	/	/	0	/	/	/	/
C=CCN(Cc1ccc(OC)cc1OC)C(C#Cc1ccccc1)c1ccccc1 (stereo not drawn)	2	/	/	0	/	/	/	/
COc1ccc(OCC(=O)OC(C)CN2CCOCC2)cc1 (stereo not drawn)	-6	3	-4	-4	5	3	/	/
CCSc1nnc(NC(=O)C2CSC3(C)CCC(=O)N23)s1 (stereo not drawn)	3	11	0	1	60*	11	0	-4
O=C(Nc1cnc2ccccc2c1)C1COc2ccccc2O1 (stereo not drawn)	3	3	-5	1	69*	3	4	2
CCNC(=O)/C(C#N)=C/c1c(N2CCN(Cc3ccc4c(c3)OCO4)CC2)nc2c(C)cccn2c1=O	0	9	-4	-2	57*	8	4	-7
O=C1CC(c2ccco2)CC(O)=C1C=NCCN1CCN(C(=S)Nc2ccccc2)CC1 (stereo not drawn)	0	-3	0	-3	56*	-7	-9	-5
COc1ccc(Oc2c(Cl)cnn(-c3ccc(C(C)C)c(C)c3)c2=O)cc1	1	/	/	3	/	/	/	/
CCn1c(=O)n(CC)c2cc(N3CCCC3)c(NC(=O)c3ccc(C)cc3)cc21	2	5	1	10	11	-5	25	/
CCN1/C(=C2\SC(=S)N(Cc3ccccc3)C2=O)Sc2ccccc21	-6	-5	-2	0	107*	5	9	-6
Cc1cccc(N/N=C(\C(N)=O)C2=NC(C)(C)Cc3ccccc32)c1	0	-2	-2	3	55*	-6	19	0
Cc1ccc(-c2nnn(CC(=O)N(c3ccccc3)C(C(=O)NCC3CCCO3)c3ccc(F)cc3)n2)o1 (stereo not drawn)	1	-1	5	1	66*	2	6	0
COc1ccc(S(=O)(=O)N2C[C@H]3CON(C)[C@H]3C[C@H]2c2ccc(-c3cc4ccccc4o3)cc2)cc1	1	/	-4	1	/	-6	/	/
O=C(CSc1nnc(Cc2cccs2)n1-c1ccc(Cl)cc1)Nc1ccc(OCc2ccccc2)cc1	3	/	/	0	/	/	/	/
CCNC(=O)C(=O)NCc1ccncc1	0	13	7	4	62*	3	4	-1
Cc1nnc(SCCn2c(Br)nc3c2c(=O)[nH]c(=O)n3C)s1	0	-6	0	2	95*	0	-10	-3
COC(=O)[C@@]12C[C@@H](CC(=O)NCc3cccc(C(F)(F)F)c3)C(=O)N(Cc3cccc4ccccc34)C1=CCC(C)(C)C2	-3	/	/	2	/	-1	/	/
CCOc1ccc(/C=N/NC(=O)c2ccc(CSc3nc4ccccc4[nH]3)cc2)cc1	-8	12	2	-3	1	-2	/	/
CCOC(=O)Cn1cc(CN2C(C(=O)OC)CN(CCO)CCS2(=O)=O)nn1 (stereo not drawn)	4	/	/	7	/	/	/	/
COC(=O)c1c(NC(=O)/C=C/C(=O)O)sc(C)c1-c1ccc(C(C)C)cc1	2	10	2	0	57*	20	-2	-10
O=C(Nc1ccccc1[N+](=O)[O-])C1COc2ccccc2O1 (stereo not drawn)	-2	5	3	0	56*	7	0	-6
COC(=O)c1ccc(NC(=O)CN2C(=O)C3C4C=CC(C4)C3C2=O)cc1 (stereo not drawn)	-1	7	-1	4	59*	-2	8	-5
CN(C)c1ccc(C(=O)/C=C/c2ccccc2)cc1	1	0	0	-2	/	7	/	/
SMILES	MBD2 DNA inh	B2AR ag	Rin1 Abl inh	UHRF1 binding	Arr AP2 block	ABHD5 PLIN5 PPI	Arr AP2 CP1	GST-FITC bead
CCCCn1c(SCC(=O)N2CCCC2)nnc1-c1ccccc1	-1	-4	2	1	-4	-8	/	/
CCN(C[C@H]1N[C@@](C)(C(=O)OC)[C@H]2C(=O)N(Cc3ccccc3)C(=O)[C@@H]12)C(=O)c1ccccc1	4	6	-2	0	57*	13	2	-4
COc1cc(OC)c(NC(=O)CC(C)=O)cc1Cl	-1	7	2	-1	4	8	-6	-1
CCSCc1nnc(SCC(=O)Nc2cccc(SC)c2)n1C	1	2	3	-1	99*	1	9	-3
CN(Cc1ccccc1)S(=O)(=O)c1cccc(C(=O)OCc2cccc([N+](=O)[O-])c2)c1	-2	/	/	-2	/	/	/	/
CC(=O)CC[C@H]1CC[C@]2(CCCN(S(=O)(=O)c3ccccc3)C2)O1	-3	/	/	2	/	/	/	/
COc1ccccc1/C=C/C=C1\Oc2c(ccc(O)c2CN(C)C)C1=O	-8	15	-4	-14	1	21	/	/
Cn1c(=O)n(C)c2cc(N3CCCCC3)c(NC(=O)c3ccccc3)cc21	-3	-5	0	13	9	-1	5	0
Cc1cc(NC(=O)c2c(F)cccc2Cl)n(-c2nc3ccccc3[nH]2)n1	2	5	1	-2	99*	-10	6	-6
Nc1ccc2c(C(F)(F)F)cc(C(F)(F)F)nc2n1	-1	2	7	-5	56*	2	-3	-6
Cc1c(C(=O)NCCN2CCOC2=O)oc2c(F)cccc12	0	0	-1	2	-3	11	/	/
Cc1ccc(C(=O)N2CCC(C(=O)c3ccc(F)cc3)CC2)cc1	-2	7	-2	0	58*	0	0	-5
COCCN1C(=O)/C(=C/c2ccc(N3CCCC3)cc2C)SC1=S	-8	/	2	-3	103*	0	-21	-2
Cc1cc(NC(=O)CCC(=O)N(Cc2cccnc2)C(C(=O)NC(C)(C)C)c2ccccc2Cl)no1 (stereo not drawn)	0	0	0	1	57*	-2	-11	3
COc1ccc(C2C(C(=O)Nc3ccc(Cl)c(Cl)c3)CCC(=O)N2c2ccc(OC)cc2)cc1 (stereo not drawn)	4	/	/	-1	/	/	/	/
